How the values were obtained:
Details in all cases: stereoisomer not certain
OR13C2 (Homo sapiens) = target: T1, OR13C2 (Homo sapiens) (UniProt Q8NGS9)
T1 sequence (whole entry): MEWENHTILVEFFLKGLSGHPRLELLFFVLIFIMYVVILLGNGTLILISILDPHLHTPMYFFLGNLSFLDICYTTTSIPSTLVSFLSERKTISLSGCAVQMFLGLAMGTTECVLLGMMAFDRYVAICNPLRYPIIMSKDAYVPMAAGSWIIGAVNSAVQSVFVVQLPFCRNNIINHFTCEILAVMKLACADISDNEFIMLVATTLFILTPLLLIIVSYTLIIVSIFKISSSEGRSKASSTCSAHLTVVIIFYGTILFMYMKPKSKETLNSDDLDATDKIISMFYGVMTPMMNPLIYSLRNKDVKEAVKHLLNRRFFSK
In short: (§1)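 Transient luciferase assays in mammalian cell lines were common, though methods varied by source. The values come from published papers and their supplementary material, with extra details from the original authors when needed. Responsive refers to a measured signal the original authors judged statistically different from baseline, and non-responsive (inactive) to the remainder.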

OR13C3 (Homo sapiens) = target: T2, OR13C3 (Homo sapiens) (UniProt Q8NGS6)
T2 sequence (whole entry): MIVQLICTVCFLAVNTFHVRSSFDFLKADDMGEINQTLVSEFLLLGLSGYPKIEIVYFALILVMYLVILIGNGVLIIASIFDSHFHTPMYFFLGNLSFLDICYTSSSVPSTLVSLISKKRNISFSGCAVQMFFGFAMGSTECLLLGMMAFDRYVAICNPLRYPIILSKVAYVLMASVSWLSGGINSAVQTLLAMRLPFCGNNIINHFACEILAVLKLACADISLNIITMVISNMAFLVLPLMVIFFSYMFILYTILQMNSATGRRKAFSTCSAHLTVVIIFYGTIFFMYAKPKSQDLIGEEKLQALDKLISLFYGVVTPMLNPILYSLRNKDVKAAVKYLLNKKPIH
In short: as §1

OR13C4 (Homo sapiens) = target: T3, OR13C4 (Homo sapiens) (UniProt Q8NGS5)
T3 sequence (whole entry): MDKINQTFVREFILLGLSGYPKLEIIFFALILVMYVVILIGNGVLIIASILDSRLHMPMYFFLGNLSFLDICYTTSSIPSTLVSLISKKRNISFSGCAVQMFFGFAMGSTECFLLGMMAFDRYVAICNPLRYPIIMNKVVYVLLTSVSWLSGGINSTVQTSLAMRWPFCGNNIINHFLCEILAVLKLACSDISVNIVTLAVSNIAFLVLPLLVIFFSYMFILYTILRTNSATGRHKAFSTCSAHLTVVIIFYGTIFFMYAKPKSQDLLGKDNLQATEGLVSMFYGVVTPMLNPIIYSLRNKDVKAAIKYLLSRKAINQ
In short: as §1

OR13C5 (Homo sapiens) = target: T4, OR13C5 (Homo sapiens) (UniProt Q8NGS8)
T4 sequence (whole entry): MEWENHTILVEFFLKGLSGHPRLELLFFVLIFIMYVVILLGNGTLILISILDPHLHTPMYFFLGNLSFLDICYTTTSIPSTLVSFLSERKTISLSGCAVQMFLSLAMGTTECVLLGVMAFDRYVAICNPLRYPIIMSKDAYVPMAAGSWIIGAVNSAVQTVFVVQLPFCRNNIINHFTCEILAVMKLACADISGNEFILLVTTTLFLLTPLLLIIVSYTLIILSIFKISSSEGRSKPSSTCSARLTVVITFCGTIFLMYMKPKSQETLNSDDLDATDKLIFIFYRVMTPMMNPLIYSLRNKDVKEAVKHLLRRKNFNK
In short: as §1

OR13C8 (Homo sapiens) = target: T5, OR13C8 (Homo sapiens) (UniProt Q8NGS7)
T5 sequence (whole entry): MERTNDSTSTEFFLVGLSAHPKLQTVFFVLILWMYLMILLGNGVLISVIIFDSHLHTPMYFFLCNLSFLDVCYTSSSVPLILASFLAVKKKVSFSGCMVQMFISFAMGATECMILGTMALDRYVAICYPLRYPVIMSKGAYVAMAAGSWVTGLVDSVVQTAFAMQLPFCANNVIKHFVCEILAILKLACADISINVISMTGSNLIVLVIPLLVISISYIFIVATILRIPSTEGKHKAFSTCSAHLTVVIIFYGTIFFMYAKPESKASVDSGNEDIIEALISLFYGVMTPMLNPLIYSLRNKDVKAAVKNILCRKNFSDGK
In short: as §1

OR13C9 (Homo sapiens) = target: T6, OR13C9 (Homo sapiens) (UniProt Q8NGT0)
T6 sequence (whole entry): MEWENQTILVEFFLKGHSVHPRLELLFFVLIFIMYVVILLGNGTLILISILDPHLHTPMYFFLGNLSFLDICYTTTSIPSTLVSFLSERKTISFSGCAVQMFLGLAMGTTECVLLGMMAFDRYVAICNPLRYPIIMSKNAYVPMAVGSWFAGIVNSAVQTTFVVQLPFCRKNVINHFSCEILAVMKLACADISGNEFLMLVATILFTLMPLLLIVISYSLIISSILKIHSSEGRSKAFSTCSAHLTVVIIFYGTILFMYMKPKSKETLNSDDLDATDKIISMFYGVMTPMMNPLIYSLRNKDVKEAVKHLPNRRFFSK
In short: as §1

OR13D1 (Homo sapiens) = target: T7, OR13D1 (Homo sapiens) (UniProt Q8NGV5)
T7 sequence (whole entry): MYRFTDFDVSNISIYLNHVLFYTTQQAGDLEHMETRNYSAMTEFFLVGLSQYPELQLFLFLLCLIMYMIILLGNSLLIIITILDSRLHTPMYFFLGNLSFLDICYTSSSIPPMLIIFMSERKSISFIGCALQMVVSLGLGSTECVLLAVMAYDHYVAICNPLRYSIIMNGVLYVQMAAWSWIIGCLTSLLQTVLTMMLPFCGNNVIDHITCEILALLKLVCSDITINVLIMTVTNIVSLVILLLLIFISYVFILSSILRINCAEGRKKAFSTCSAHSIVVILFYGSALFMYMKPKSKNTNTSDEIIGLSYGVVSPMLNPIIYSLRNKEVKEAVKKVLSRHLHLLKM
In short: as §1

OR13F1 (Homo sapiens) = target: T8, OR13F1 (Homo sapiens) (UniProt Q8NGS4)
T8 sequence (whole entry): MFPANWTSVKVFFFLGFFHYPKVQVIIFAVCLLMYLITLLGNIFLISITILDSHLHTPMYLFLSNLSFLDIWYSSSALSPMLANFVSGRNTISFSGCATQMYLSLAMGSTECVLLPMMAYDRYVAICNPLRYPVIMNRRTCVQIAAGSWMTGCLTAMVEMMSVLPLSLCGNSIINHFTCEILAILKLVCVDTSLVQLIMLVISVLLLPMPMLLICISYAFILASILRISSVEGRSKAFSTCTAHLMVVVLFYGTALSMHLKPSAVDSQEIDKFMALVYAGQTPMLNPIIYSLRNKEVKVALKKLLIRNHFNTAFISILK
In short: as §1

OR13G1 (Homo sapiens) = target: T9, OR13G1 (Homo sapiens) (UniProt Q8NGZ3)
T9 sequence (whole entry): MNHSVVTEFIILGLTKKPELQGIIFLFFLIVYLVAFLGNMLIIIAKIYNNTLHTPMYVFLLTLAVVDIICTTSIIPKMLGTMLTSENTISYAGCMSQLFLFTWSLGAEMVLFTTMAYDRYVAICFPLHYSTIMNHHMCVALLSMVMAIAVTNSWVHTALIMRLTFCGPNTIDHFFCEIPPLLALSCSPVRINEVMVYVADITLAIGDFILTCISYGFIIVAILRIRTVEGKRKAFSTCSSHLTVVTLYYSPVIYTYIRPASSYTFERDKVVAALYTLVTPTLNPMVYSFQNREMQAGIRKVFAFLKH
In short: as §1

Measured: odorant receptor agonist call;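 also: active if original authors judged signal statistically different from baseline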

CCCCCCC=CCCC=O
inactive: all assays above
